In ChEMBL document CHEMBL1932972, “ent-Kaurane diterpenoids from Croton tonkinensis stimulate osteoblast differentiation” (J Nat Prod, 2011):
Calls of active or inactive are those of the source.

Columns and labels:
C2C12 [1] = assay: Induction of osteoblast differentiation in mouse C2C12 cells assessed as increase in osteoclacin promoter activity measured 48 hrs by luciferase reporter gene analysis; format: functional, cell-based
Procedure, shortened: (§1)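 ALP- or OC-luciferase reporter transfected into C2C12 cells with pCMV β-gal control (Ca3PO4 or Lipofectamine Plus), after 24 h growth post-seeding. Dose-response at 1, 5 and 10 μM. Lysate luciferase activity measured 48 h later; three independent experiments.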

C2C12 [2] = assay: Increase in ALP mRNA expression in mouse C2C12 cells by RT-PCR analysis; format: functional, cell-based
Procedure, shortened: (§2)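 C2C12 cells (DMEM, 20% FBS, 37 °C, 5% CO2) treated at 1, 5, 10 μM, with BMP2 as comparator. Total RNA extracted with TRIzol. cDNA made from 1 μg RNA using random primers. Semiquantitative RT-PCR for ALP and collagen type 1α with GAPDH reference, 28−30 cycles (94 °C 30 s, primer-specific annealing 30 s, 72 °C 30 s).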

C2C12 [3] = assay: Induction of osteoblast differentiation in mouse C2C12 cells assessed as increase in OSE promoter activity at 10 uM measured 48 hrs by luciferase reporter gene analysis; format: functional, cell-based
Procedure, shortened: (§3)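 C2C12 cells seeded and grown 24 h, then transiently transfected (Ca3PO4 or Lipofectamine Plus) with ALP-, OC-, BSP- or OSE-luciferase reporter plus pCMV β-gal to normalise transfection efficiency. Treated at 10 μM. Luciferase read from cell lysates 48 h post-transfection; three independent experiments.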

C2C12 [4] = assay: Induction of osteoblast differentiation in mouse C2C12 cells assessed as increase in osteoclacin promoter activity at 10 uM measured 48 hrs by luciferase reporter gene analysis; format: functional, cell-based; procedure, shortened: as §3
C2C12 [5] = assay: Increase in collagen type 1 alpha mRNA expression in mouse C2C12 cells by RT-PCR analysis; format: functional, cell-based; procedure, shortened: as §2
C2C12 [6] = assay: Induction of osteogenesis in mouse C2C12 cells assessed as increase in osteoblast differentiation-associated ALP level at 10 uM after 2 days in presence of 5 ng/mL BMP2
C2C12 [7] = assay: Induction of osteoblast differentiation in mouse C2C12 cells assessed as increase in ALP promoter activity at 10 uM measured 48 hrs by luciferase reporter gene analysis; format: functional, cell-based; procedure, shortened: as §3
C2C12 [8] = assay: Induction of osteoblast differentiation in mouse C2C12 cells assessed as increase in ALP promoter activity measured 48 hrs by luciferase reporter gene analysis; format: functional, cell-based; procedure, shortened: as §1
C2C12 [9] = assay: Induction of osteoblast differentiation in mouse C2C12 cells assessed as increase in of bone sialoprotein promoter activity at 10 uM measured 48 hrs by luciferase reporter gene analysis; format: functional, cell-based; procedure, shortened: as §3

Measured: Activity

C=C1C[C@@]23CC[C@@H]4[C@@](C)(COC(C)=O)CCC[C@@]4(C)[C@@H]2CC[C@@H]1[C@H]3O
active: C2C12 [1] Dose-dependent effect | C2C12 [2] Dose-dependent effect | C2C12 [3] | C2C12 [4] | C2C12 [5] Dose-dependent effect | C2C12 [6] | C2C12 [7] | C2C12 [8] Dose-dependent effect | C2C12 [9]

C=C1C[C@]23C[C@H]1CC[C@H]2[C@]1(C)CCC[C@](C)(COC(C)=O)[C@H]1C[C@H]3O
active: C2C12 [1] Dose-dependent effect | C2C12 [3] | C2C12 [4] | C2C12 [6] | C2C12 [7] | C2C12 [8] Dose-dependent effect | C2C12 [9]

C=C1C[C@@]23CC[C@@H]4[C@@](C)(COC(C)=O)CCC[C@@]4(C)[C@@H]2[C@H](O)C[C@@H]1C3
active: C2C12 [1] Dose-dependent effect | C2C12 [2] Dose-dependent effect | C2C12 [3] | C2C12 [4] | C2C12 [5] Dose-dependent effect | C2C12 [6] | C2C12 [7] | C2C12 [8] Dose-dependent effect | C2C12 [9]

C=C1C[C@@]23CC[C@@H]4[C@@](C)(CO)CCC[C@@]4(C)[C@@H]2[C@@H](OC(C)=O)C[C@@H]1C3
active: C2C12 [1] Dose-dependent effect | C2C12 [2] Dose-dependent effect | C2C12 [3] | C2C12 [4] | C2C12 [5] Dose-dependent effect | C2C12 [6] | C2C12 [7] | C2C12 [8] Dose-dependent effect | C2C12 [9]
